The record followed here is ChEMBL document CHEMBL4622983, “Structure-Activity Relationship Studies of α-Ketoamides as Inhibitors of the Phospholipase A and Acyltransferase Enzyme Family” (J Med Chem, 2020).

Assay [1] concerns the target T1, Phospholipase A and acyltransferase 3 (Homo sapiens, UniProt P53816).
T1 sequence (P53816 whole entry): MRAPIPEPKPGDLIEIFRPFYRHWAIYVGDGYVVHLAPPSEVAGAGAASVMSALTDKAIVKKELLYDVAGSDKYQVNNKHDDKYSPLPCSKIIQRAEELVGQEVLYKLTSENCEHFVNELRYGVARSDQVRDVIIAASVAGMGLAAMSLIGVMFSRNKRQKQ
The assay is described as follows: Inhibition of full-length C-terminal FLAG-tagged human PLAAT3 expressed in HEK293T cell lysate preincubated for 30 mins followed by MB064 addition and measured after 20 mins by SDS-PAGE based ABPP analysis. Format: cell-free, HEK-293T. In outline: (§1)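 Dose–response competitive ABPP on cytosol only, from HEK293T overexpressing FLAG-tagged PLAAT. Inhibitor 30 min rt, then MB064 20 min rt. PLAAT2 0.25 μg/μL with 250 nM probe; PLAAT3 0.5 μg/μL with 250 nM; PLAAT4 and PLAAT5 1 μg/μL with 500 nM. Fluorescence normalized to Coomassie. IC50 from curves, reported as pIC50 ± SEM, n = 3.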

In assay [2] the target is T2, Phospholipase A and acyltransferase 4 (Homo sapiens, UniProt Q9UL19).
T2 sequence (Q9UL19 whole entry): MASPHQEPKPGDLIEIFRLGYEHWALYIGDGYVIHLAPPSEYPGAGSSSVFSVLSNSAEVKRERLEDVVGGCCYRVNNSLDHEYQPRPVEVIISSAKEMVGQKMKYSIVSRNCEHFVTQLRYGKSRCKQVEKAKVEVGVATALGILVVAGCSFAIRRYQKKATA
The experiment in a line: Inhibition of full-length C-terminal FLAG-tagged human PLAAT4 expressed in HEK293T cell lysate preincubated for 30 mins followed by MB064 addition and measured after 20 mins by SDS-PAGE based ABPP analysis. Format: cell-free, HEK-293T. In outline:
as §1

Assay [3] concerns the target T3, Phospholipase A and acyltransferase 2 (Homo sapiens) (UniProt Q9NWW9).
T3 sequence (whole entry): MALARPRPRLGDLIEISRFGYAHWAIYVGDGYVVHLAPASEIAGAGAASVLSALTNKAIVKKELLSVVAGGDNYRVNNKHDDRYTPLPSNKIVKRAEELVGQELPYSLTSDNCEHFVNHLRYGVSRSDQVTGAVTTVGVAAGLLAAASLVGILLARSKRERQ
The experiment in a line: Inhibition of full-length C-terminal FLAG-tagged human PLAAT2 expressed in human U2OS cells assessed as reduction in anandamide level at 10 uM incubated for 4 hrs by LC-MS/MS analysis relative to control. The class given is cell-based. Summed up:
(§2)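 U2OS cells transfected with PLAAT2, PLAAT5 or empty vector (PEI, 1:5 plasmid/PEI). At 24 h, switched to serum-free medium with 10 μM compound (0.1% DMSO) or DMSO for 4 h at 37 °C. Pellets extracted with MTBE against deuterated internal standards. NAEs, 2-AG and free fatty acids quantified by LC–MS/MS, normalized to live cell count. Four biological replicates; one-way ANOVA.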

For assay [4], the target named is T4, Phospholipase A and acyltransferase 5 (Homo sapiens) (UniProt Q96KN8).
T4 sequence (whole entry): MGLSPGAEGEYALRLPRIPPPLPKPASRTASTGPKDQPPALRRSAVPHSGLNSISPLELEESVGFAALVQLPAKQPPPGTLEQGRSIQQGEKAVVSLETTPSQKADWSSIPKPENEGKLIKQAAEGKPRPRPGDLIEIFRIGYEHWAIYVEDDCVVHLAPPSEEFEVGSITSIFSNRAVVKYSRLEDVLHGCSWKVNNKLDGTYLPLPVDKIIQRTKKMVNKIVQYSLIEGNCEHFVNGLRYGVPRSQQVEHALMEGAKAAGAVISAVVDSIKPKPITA
The assay is described as follows: Inhibition of full-length C-terminal FLAG-tagged human PLAAT5 expressed in human U2OS cells assessed as reduction in absolute N-palmitoylethanolamine level at 10 uM incubated for 4 hrs by LC-MS/MS analysis. The class given is cell-based. Summed up:
as §2

Assay [5] addresses T4, Phospholipase A and acyltransferase 5 (Homo sapiens). The assay is described as follows: Inhibition of full-length C-terminal FLAG-tagged human PLAAT5 expressed in human U2OS cells assessed as reduction in absolute N-palmitoleoylethanolamine level at 10 uM incubated for 4 hrs by LC-MS/MS analysis. The class given is cell-based. In outline:
as §2

Assay [6] shares this target. The experiment in a line: Inhibition of full-length C-terminal FLAG-tagged human PLAAT5 expressed in human U2OS cells assessed as reduction in absolute N-linoleoylethanolamine level at 10 uM incubated for 4 hrs by LC-MS/MS analysis. Format: cell-based. Summed up:
as §2

Assay [7] has the same target. The assay is described as follows: Inhibition of full-length C-terminal FLAG-tagged human PLAAT5 expressed in human U2OS cells assessed as reduction in absolute N-eicosapentaenoylethanolamine level at 10 uM incubated for 4 hrs by LC-MS/MS analysis. The class given is cell-based. Summed up: as §2
The test system of assay [8] is U2OS. The experiment in a line: Downregulation of N-oleoylethanolamine level in human U2OS cells at 10 uM after 4 hrs by LC-MS/MS analysis. The class given is functional, cell-based. Summed up: as §2
Assay [9] deals with U2OS. The experiment in a line: Downregulation of N-arachidonoylethanolamine level in human U2OS cells at 10 uM after 4 hrs by LC-MS/MS analysis. The class given is functional, cell-based. In outline:
as §2

For assay [10], the system named is U2OS. The experiment in a line: Inhibition of serine hydrolase in human U2OS cell membrane fraction at 10 uM preincubated for 30 mins followed by MB064 addition and measured after 15 mins by SDS-PAGE based competitive ABPP analysis. In outline: (§3)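 U2OS cytosol or membrane lysate at 2.5 μg/μL, pretreated with inhibitor or DMSO vehicle for 30 min at rt. Probe then added for 15 min at rt: MB064 at 2 μM or FP-TAMRA at 500 nM. Samples denatured in Laemmli buffer and resolved by SDS-PAGE. In-gel fluorescence scanned at Cy3/Cy5 settings and normalized to Coomassie staining.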

Assay [11] relates to U2OS. The assay is described as follows: Inhibition of serine hydrolase in human U2OS cytosolic fraction at 10 uM preincubated for 30 mins followed by FP-TAMRA addition and measured after 15 mins by SDS-PAGE based competitive ABPP analysis. Summed up:
as §3

Assay [12] concerns the target Cytosolic phospholipase A2 beta (Homo sapiens) (UniProt P0C869). The assay is described as follows: Inhibition of human PLA2G4B expressed in HEK293T cell lysates at 10 uM preincubated for 30 mins followed by FP-TAMRA addition and measured after 20 mins by SDS-PAGE based competitive ABPP analysis. Format: cell-free. To be noted: HEK-293T. Summed up: (§4)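 hPLA2G4B, C or D-overexpressing membrane lysate (1 μg/μL) preincubated with inhibitor for 30 min at rt. FP-TAMRA 500 nM added for 20 min at rt. In-gel fluorescence after SDS-PAGE, normalized to Coomassie.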

Assay [13] has as its target Cytosolic phospholipase A2 gamma (Homo sapiens) (UniProt Q9UP65). The assay is described as follows: Inhibition of human PLA2G4C expressed in HEK293T cell lysates at 10 uM preincubated for 30 mins followed by FP-TAMRA addition and measured after 20 mins by SDS-PAGE based competitive ABPP analysis. Format: cell-free. Particulars: HEK-293T. Summed up: as §4
Assay [14] deals with Cytosolic phospholipase A2 delta (Homo sapiens) (UniProt Q86XP0). The assay is described as follows: Inhibition of human PLA2G4D expressed in HEK293T cell lysates at 10 uM preincubated for 30 mins followed by FP-TAMRA addition and measured after 20 mins by SDS-PAGE based competitive ABPP analysis. The class given is cell-free. To be noted: HEK-293T. Summed up:
as §4

The target of assay [15] is Monoglyceride lipase (Homo sapiens) (UniProt Q99685). The experiment in a line: Inhibition of human MAGL expressed in HEK293 cells assessed as enzyme remaining activity at 10 uM measured by natural substrate-based fluorescence assay relative to control.
Monoglyceride lipase (Homo sapiens), sequence (Q99685 whole entry): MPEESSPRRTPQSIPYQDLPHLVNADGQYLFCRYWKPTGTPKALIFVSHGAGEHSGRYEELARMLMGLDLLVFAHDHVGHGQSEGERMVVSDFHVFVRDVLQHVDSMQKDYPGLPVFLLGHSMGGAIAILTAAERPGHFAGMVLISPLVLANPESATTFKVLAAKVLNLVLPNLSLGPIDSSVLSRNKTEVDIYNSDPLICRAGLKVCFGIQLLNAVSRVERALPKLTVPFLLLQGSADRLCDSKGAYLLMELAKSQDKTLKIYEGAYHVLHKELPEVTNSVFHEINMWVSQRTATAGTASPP

Active and inactive are the calls of the source. The rule behind the calls is not given here.

Cytosolic phospholipase A2 delta (Homo sapiens), sequence (Q86XP0 whole entry): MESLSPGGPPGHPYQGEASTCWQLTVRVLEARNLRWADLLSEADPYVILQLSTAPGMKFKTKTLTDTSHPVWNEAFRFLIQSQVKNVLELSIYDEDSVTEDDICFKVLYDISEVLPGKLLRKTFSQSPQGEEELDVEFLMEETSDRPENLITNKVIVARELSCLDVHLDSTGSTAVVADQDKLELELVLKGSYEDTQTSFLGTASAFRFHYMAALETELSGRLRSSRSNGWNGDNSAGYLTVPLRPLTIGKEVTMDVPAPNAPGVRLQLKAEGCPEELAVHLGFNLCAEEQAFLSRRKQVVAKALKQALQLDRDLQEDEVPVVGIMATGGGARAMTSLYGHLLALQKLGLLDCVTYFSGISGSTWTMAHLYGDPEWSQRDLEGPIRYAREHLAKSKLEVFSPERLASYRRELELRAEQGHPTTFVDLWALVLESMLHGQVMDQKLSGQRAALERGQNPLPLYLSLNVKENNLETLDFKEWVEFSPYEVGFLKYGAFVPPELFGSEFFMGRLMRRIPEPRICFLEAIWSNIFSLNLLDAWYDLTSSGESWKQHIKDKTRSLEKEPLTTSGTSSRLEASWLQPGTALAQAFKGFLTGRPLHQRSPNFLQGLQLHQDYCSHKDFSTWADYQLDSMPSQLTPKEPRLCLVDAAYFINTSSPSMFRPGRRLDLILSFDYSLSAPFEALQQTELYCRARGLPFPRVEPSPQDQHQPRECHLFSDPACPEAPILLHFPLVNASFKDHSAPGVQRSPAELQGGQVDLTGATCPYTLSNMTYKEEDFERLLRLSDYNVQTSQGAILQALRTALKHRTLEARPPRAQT
Cytosolic phospholipase A2 beta (Homo sapiens), sequence (P0C869 whole entry): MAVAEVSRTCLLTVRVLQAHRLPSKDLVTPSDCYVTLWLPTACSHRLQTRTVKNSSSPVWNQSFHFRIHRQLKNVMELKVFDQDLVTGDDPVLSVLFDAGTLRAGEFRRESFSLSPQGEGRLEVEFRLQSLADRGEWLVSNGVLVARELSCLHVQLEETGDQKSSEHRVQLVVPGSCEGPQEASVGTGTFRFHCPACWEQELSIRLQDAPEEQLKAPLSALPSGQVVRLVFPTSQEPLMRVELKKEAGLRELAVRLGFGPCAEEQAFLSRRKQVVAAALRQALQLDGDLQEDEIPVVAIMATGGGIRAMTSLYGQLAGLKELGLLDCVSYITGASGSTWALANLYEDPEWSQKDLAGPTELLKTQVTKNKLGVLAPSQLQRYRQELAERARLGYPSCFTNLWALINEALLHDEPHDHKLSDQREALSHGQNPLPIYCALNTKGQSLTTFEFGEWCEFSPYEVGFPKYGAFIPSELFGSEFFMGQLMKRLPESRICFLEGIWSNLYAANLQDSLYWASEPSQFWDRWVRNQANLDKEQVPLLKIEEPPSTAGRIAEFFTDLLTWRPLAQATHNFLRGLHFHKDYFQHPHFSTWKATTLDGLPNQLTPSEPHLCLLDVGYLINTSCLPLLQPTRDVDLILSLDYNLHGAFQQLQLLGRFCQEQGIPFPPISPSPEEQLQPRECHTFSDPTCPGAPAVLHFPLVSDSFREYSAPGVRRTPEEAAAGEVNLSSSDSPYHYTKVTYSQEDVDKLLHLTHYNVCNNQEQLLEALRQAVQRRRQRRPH
Cytosolic phospholipase A2 gamma (Homo sapiens), sequence (Q9UP65 whole entry): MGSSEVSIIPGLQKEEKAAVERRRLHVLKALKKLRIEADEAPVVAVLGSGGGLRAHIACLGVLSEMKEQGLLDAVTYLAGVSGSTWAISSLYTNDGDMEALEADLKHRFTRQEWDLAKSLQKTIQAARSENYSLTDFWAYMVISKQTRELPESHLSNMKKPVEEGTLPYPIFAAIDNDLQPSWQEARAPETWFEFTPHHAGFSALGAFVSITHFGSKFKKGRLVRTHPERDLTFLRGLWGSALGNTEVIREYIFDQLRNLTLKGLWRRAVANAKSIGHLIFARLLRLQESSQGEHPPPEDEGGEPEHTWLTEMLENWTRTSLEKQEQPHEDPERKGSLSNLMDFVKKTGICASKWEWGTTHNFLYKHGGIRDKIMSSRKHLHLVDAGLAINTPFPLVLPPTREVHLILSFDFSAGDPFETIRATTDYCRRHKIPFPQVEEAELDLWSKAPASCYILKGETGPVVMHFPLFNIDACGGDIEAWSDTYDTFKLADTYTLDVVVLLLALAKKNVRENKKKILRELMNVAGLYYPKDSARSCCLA

As to `O=C(CCCc1ccccc1)C(=O)NCCc1ccc(Oc2ccccc2)cc1`, the IC50 in assay [1] was 251 nM; in [2], 50.1 nM. The fold change (FC) in assay [3] stood at 2. Also, the inhibition entry in assay [4], in assay [5], in assay [6] and in [7] was “Active” throughout. Besides, the inhibition result (in the assay with U2OS [8]; in the assay on U2OS [9]; in the assay on U2OS [10]; in the assay with U2OS [11]; in assay [12]; in [13]) was “inactive” in each case. Besides, the inhibition result in [14] was “inactive”. For the same compound, in assay [15], the Activity worked out at 105%.

In general, IC50 refers to the concentration at which inhibition is half-maximal. A low value points to greater potency in that assay.
